Measured values published in ChEMBL document CHEMBL5154905, “Reversible Monoacylglycerol Lipase Inhibitors: Discovery of a New Class of Benzylpiperidine Derivatives” (J Med Chem, 2022).
Activity calls are given as the source filed them. The rule behind the calls is not given here.

Tests used:
[1] = tested on: PDAC-3; experiment: Induction of apoptosis in human PDAC-3 cells at IC50 measured after 72 hrs by Annexin-V/FITC staining based assay; type: functional, cell-based
Outline: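 Fixed with paraformaldehyde, stained with annexin V/FITC in HEPES-buffered saline (pH 7.4) with 2.5 mM CaCl2. Fluorescence read at ex 485/em 535 nm and normalised to cell number from crystal violet staining (595 nm). Triplicate measurements, expressed relative to untreated control.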

[2] = tested on: PDAC-3; experiment: Induction of apoptosis in human PDAC-3 cells assessed as increase in caspase-3 level at IC50 measured after 72 hrs by immunoassay; type: functional, cell-based
Outline: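 Cell extracts assayed with a human active caspase-3 ELISA; absorbance 450 nm minus 540 nm. Quantified against a recombinant human caspase-3 standard curve. Triplicate measurements, expressed relative to untreated cells.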

[3] = Stability of the compound in MeOH solution at 500 uM measured up to 24 hrs by UV/LC-MS analysis; type: physicochemical
[4] = Apparent permeability of the compound in PBS buffer pH 7.4 assessed as membrane retention at 0.5 mM incubated for 5 hrs by PAMPA based UV/LC-MS analysis; type: ADME; settings: pH 7.4, 5 h, 500 µM
[5] = Stability of the compound in pooled human plasma at 3 mM measured up to 24 hrs by UV/LC-MS assay; type: ADME, cell-free; settings: read-out: Stability
[6] = Aqueous solubility of compound at 1 mg/ml incubated for 24 hrs by LC-MS/MS analysis; type: physicochemical; settings: buffer
[7] = Stability of the compound in PBS buffer at pH 7.4 at 500 uM measured up to 24 hrs by UV/LC-MS analysis; type: physicochemical; settings: pH 7.4, 24 h
[8] = tested on: PDAC-3; experiment: Antiproliferative activity against human PDAC-3 cells assessed as cell growth inhibition incubated for 72 hrs by sulforhodamine B assay; type: functional, cell-based
Outline: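 Primary PDAC3 culture in RPMI-1640 with 10% newborn calf serum, penicillin/streptomycin, 37 °C, 5% CO2. Seeded 5000 cells/well; after 24 h exposed 72 h to MAGL inhibitor (0.1–50 μM, DMSO stock diluted in medium).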

[9] = Cytotoxicity against human hTERT-HPNE cells assessed as cell growth inhibition incubated for 72 hrs by sulforhodamine B assay; type: toxicity, cell-based
Outline: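 SRB growth-inhibition assay. Cells were seeded at 5000 per well and treated after 24 h, once a monolayer had formed, with MAGL inhibitors (0.1–50 μM) for 72 h. Cells were then fixed with trichloroacetic acid at 4 °C and stained with SRB. Bound dye was dissolved in Tris base and read at 490 and 540 nm. IC50 came from curve fitting.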

[10] = Induction of apoptosis in human PDAC-2 cells assessed as fold change in apoptotic rate at IC50 measured after 72 hrs by Annexin-V/FITC staining based assay relative to control; type: functional
Outline: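 Then paraformaldehyde-fixed and stained with annexin V/FITC in HEPES/NaCl/CaCl2 buffer, pH 7.4. Fluorescence read at ex 485/em 535 nm, normalised to cell number by crystal violet (595 nm). Expressed relative to untreated control (=1). Triplicate, mean ± SEM.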

[11] = tested on: PDAC-3; experiment: Antimigratory activity against human PDAC-3 cells assessed as reduction in MMP9 expression at 5 times IC50 incubated for 24 hrs by qRT-PCR analysis; type: functional, cell-based
[12] = tested on: PDAC-3; experiment: Synergistic antiproliferative activity against human PDAC-3 cells assessed as increase in ENT1 expression at 5 times IC50 incubated for 24 hrs in presence of gemcitabine by qRT-PCR analysis; type: functional, cell-based
[13] = tested on: PDAC-3; experiment: Induction of apoptosis in human PDAC-3 cells assessed as reduction in Bcl-2 […] expression at 5 times IC50 incubated for 24 hrs by qRT-PCR analysis; type: functional, cell-based
[14] = molecular target: T1, Monoacylglycerol lipase ABHD6 (Mus musculus) (UniProt Q8R2Y0); experiment: Inhibition of ABHD6 in mouse brain membrane at 10 uM using TAMRA-FP serine hydrolase probe as substrate preincubated for 25 mins followed by substrate addition and measured after 25 mins SDS-PAGE analysis; type: cell membranes; settings: time 50.0 min
T1 sequence (whole entry): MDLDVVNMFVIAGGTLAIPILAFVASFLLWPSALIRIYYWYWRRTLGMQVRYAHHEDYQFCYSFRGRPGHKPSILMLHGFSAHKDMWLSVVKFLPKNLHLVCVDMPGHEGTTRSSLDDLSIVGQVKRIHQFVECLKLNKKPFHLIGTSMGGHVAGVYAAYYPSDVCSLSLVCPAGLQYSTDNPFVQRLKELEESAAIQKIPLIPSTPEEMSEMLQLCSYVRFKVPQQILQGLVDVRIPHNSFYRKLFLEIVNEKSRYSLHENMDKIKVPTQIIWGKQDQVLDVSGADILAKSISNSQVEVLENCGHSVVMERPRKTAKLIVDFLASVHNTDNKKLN
Outline: (§1)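 Mouse half-brain membrane fraction (800g supernatants spun at 16000g, 4 °C; pellet in 50 mM Tris-HCl pH 7.4), diluted to 4 mg/mL in PBS. Preincubated 25 min at 25 °C with test agent (10 μM final) or DMSO, then TAMRA-FP (125 nM final) 25 min at 25 °C. Stopped in Laemmli buffer at 90 °C, run on 12% SDS-PAGE, in-gel fluorescence read. Coomassie confirmed loading. Three independent experiments.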

[15] = molecular target: T2, Fatty-acid amide hydrolase 1 (Mus musculus) (UniProt O08914); experiment: Inhibition of FAAH in mouse brain membrane at 10 uM using TAMRA-FP serine hydrolase probe as substrate preincubated for 25 mins followed by substrate addition and measured after 25 mins SDS-PAGE analysis; type: cell membranes; settings: time 50.0 min; outline: as §1
T2 sequence (whole entry): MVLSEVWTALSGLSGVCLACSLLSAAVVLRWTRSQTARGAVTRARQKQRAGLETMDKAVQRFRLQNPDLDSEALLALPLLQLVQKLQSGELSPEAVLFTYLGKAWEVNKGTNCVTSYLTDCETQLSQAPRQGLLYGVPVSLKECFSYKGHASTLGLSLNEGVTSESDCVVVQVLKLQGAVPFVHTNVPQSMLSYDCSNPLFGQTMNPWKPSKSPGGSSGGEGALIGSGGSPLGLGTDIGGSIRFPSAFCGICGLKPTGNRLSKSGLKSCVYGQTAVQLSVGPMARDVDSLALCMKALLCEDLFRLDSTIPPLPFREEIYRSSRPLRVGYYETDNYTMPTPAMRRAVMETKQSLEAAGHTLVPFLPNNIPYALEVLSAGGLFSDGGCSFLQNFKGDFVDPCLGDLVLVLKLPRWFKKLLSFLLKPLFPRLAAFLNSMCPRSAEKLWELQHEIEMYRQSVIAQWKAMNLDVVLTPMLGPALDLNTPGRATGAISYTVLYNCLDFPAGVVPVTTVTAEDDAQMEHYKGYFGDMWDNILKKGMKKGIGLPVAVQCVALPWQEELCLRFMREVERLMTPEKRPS

[16] = molecular target: T3, Lysophosphatidylserine lipase ABHD12 (Mus musculus) (UniProt Q99LR1); experiment: Inhibition of ABHD12 in mouse brain membrane at 10 uM using TAMRA-FP serine hydrolase probe as substrate preincubated for 25 mins followed by substrate addition and measured after 25 mins SDS-PAGE analysis; type: cell membranes; settings: time 50.0 min; outline: as §1
T3 sequence (whole entry): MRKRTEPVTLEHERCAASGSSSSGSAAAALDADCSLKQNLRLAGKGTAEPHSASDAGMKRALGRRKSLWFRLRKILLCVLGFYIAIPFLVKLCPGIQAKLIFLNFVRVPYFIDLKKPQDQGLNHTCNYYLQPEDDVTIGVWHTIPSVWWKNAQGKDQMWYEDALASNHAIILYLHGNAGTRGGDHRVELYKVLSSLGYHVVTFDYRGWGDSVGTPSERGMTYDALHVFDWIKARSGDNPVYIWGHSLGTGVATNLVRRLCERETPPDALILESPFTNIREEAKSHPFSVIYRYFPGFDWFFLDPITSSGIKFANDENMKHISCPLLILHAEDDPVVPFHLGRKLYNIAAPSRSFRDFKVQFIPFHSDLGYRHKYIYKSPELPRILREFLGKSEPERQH

Question: Which Activity [1] does the source give for `Nc1ccn([C@@H]2O[C@H](CO)[C@@H](O)C2(F)F)c(=O)n1` here?
Answer: The Activity was “Active”.

Question: And the Activity [2]?
Answer: The Activity was “Active”.

Question: Which results are given for `O=C(c1ccc(Sc2cccc(C(F)(F)F)c2)cc1)C1CCN(C(=O)c2cc(O)ccc2F)CC1`?
Answer: Stability [3]: > 24 h; R% [4]: 52.6%; half-life at 3000 µM [5]: > 24 h; logS0 [6]: < -8.702; solubility [6]: < 1 ng/mL; Stability [7]: > 24 h

Question: For `O=C(Oc1ccc([N+](=O)[O-])cc1)N1CCC(C(O)(c2ccc3c(c2)OCO3)c2ccc3c(c2)OCO3)CC1`, which Activity [1] is on record?
Answer: The Activity was “Active”.

Question: And the Activity [2]?
Answer: The Activity was “Active”.

Question: What about the Activity [8] of the same molecule?
Answer: The Activity was “Active”.

Question: Which IC50 at 72 h [9] does the source give for `O=C(c1cc(O)ccc1F)N1CCC(Cc2cccc(Oc3cc(C(F)(F)F)ccn3)c2)CC1` here?
Answer: Its IC50 at 72 h is over 20 µM.

Question: And the Stability [3]?
Answer: The Stability was over 24 h.

Question: What about the R% [4] of the same molecule?
Answer: Its R% is 38.9%.

Question: And the half-life at 3000 µM [5]?
Answer: The half-life at 3000 µM was over 24 h.

Question: What about the “fold change (FC)” value [10] of the same molecule?
Answer: Its value is 4.

Question: What about the logS0 [6] of the same molecule?
Answer: Its logS0 is under -8.676.

Question: What about the solubility [6] of the same molecule?
Answer: Its solubility is under 1 ng/mL.

Question: And the Activity [11]?
Answer: Its Activity is “Active”.

Question: And the Activity [12]?
Answer: Its Activity is “Active”.

Question: And the Activity [1]?
Answer: The Activity was “Active”.

Question: What about the Activity [13] of the same molecule?
Answer: Its Activity is “Active”.

Question: And the Activity [2]?
Answer: The Activity was “Active”.

Question: What about the Stability [7] of the same molecule?
Answer: Its Stability is over 24 h.

Question: Which inhibition [14] does the source give for `CN(Cc1cccc(-c2ccncc2)c1)C(=O)Oc1ccc(-c2ccc(C(N)=O)cc2)cc1` here?
Answer: Its inhibition is “Active”.

Question: What does the source list for `O=C(OC(C(F)(F)F)C(F)(F)F)N1CCN(Cc2ccc(C(F)(F)F)cc2N2CCCC2)CC1`?
Answer: Activity [1]: Active; Activity [2]: Active; Activity [8]: Active

Question: For `NC(=O)c1cccc(-c2cccc(OC(=O)NC3CCCCC3)c2)c1`, which inhibition [15] is on record?
Answer: Its inhibition is “Active”.

Question: With `CCCCCCCCCCC[C@@H](C[C@@H]1OC(=O)[C@H]1CCCCCC)OC(=O)[C@H](CC(C)C)NC=O` as the molecule, how does the inhibition [14] read?
Answer: The inhibition was “Active”.

Question: And the inhibition [16]?
Answer: Its inhibition is “Active”.
